Assay outcomes from PubChem.
NPY-Y2 PAM-ag = NPY-Y2 potentiators or agonists, primary screen, cell-based; cells expressing NPY-Y2, potentiator/agonist read-out; activation, % at 3.6 µM; 220,000 tested, 0.45% active; in the data active = activation above about 27%;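 note: cells stimulated with NPY near EC25 plus isoproterenol at EC100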
Target sequence (P49146 whole entry, looked up): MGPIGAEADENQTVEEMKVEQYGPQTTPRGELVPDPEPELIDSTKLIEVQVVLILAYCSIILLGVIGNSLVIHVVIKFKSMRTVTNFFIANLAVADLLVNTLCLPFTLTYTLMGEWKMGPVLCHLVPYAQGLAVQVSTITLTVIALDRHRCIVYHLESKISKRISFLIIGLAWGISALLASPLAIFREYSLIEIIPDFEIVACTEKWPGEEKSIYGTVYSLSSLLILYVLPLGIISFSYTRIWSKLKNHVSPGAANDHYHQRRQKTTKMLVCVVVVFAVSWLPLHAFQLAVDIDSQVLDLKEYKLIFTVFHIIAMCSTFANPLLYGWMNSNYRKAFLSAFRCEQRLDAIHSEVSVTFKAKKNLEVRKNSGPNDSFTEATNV
NPY1 pot ag = NPY-Y1 receptor potentiators or agonists, primary screen, cell-based; NPY-Y1 expressing cells, potentiator/agonist activation; activation, % at 3.6 µM; 220,000 tested, 0.37% active; AID 1304, 2008; in the data active = activation above about 33%, passing the limit was not always enough;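 note: cells stimulated with NPY at EC10 then isoproterenol at EC100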
INS promoter inh = inhibitors of insulin promoter-driven GFP, primary screen, imaging, TRM-6 cells, eGFP reporter, cell count; 130,000 tested, 0.9% active; inhibition, % at 2 µM; AID 1273, 2008; reporter expression induced with tamoxifen;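 active = inhibition above the mean plus 3 SD, with well images judged a real hit on visual review, cut at about 60% in these data, passing the limit was not always enough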
RAM inhibit = inhibitors of the yeast RAM network, primary screen, dse1pr::URA3 reporter, 5-FOA selection | S. cerevisiae dse1pr::URA3 reporter, 5-FOA growth OD615, 2 d; analog-sensitive cbk1-as2 kinase mutant strain | inhibition, % at 50 µM | 190,000 tested, 1.8% active | AID 868, 2007;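 active = inhibition above a set limit, 3 SD over mean compound inhibition, cut at about 8.4% in these data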;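 note: inhibition rescues growth on 5-FOA so higher OD means more RAM inhibition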
NPY-Y1 antag = NPY-Y1 receptor antagonists, primary screen, cell-based. HEK293-CNG Y1 cells, membrane potential fluorescence; NPY at EC95, then isoproterenol. 200,000 tested, 1% active. inhibition, % at 3.6 µM. AID 1040, 2008. Neuropeptide Y receptor type 1 (Homo sapiens), P25929;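 active = inhibition above the campaign mean inhibition of all tested compounds plus 3 SD, cut at about 20% in these data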
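Assay system: HEK293 cells with Y1 receptor plus CNG channel | Probe or stimulus: NPY (25 nM), isoproterenol (1 µM), Ro 20-1724 (25 µM) | Timing: Compound incubation 1 h at room temperature, readout 45 min post-stimulation | Measured by: Membrane-potential fluorescent dye readout | Benchmarks: High control isoproterenol alone, low control NPY with isoproterenol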
NPY-Y2 antag = NPY-Y2 receptor antagonists, primary screen, cell-based. NPY-Y2 expressing cells, antagonist mode. AID 793, 2007. 140,000 tested, 0.99% active. inhibition, % at 2.7 µM. Neuropeptide Y receptor type 2 (Homo sapiens), P49146; in the data active = inhibition above about 17%
Hits are given with their value; . = inactive; / = no result shown. This is a sample that favours compounds with a hit; in the whole collection about 3.8% have one here.

SMILES	NPY-Y2 PAM-ag	NPY1 pot ag	INS promoter inh	RAM inhibit	NPY-Y1 antag	NPY-Y2 antag
CC1CN(c2ncnc3c2c(-c2ccccc2)cn3-c2ccc(F)cc2)CC(C)O1 (centres undefined)	.	.	/	8.7	.	/
CCOC(=O)c1cnc2ccc(OCC)cc2c1NCc1ccccc1	.	.	.	.	70	66
CCCNC(=O)Cn1c(=O)/c(=C\c2ccc(-c3cccc([N+](=O)[O-])c3)o2)s/c1=C\C(=O)C(C)(C)C	.	.	.	9.4	.	.
CNC(=O)c1nc(C)n(-c2cc(Cl)ccc2Cl)n1	.	.	/	.	.	.
CC1=CCC2C(=O)N(c3ccccc3OC(=O)c3ccccc3F)C(=O)C2C1 (centres undefined)	.	.	.	.	.	.
O=S(=O)(Nc1ccc(N=Nc2ccccc2)cc1)c1ccccc1	.	.	/	.	.	.
Cc1ccc(C(=O)N/C(=C\c2ccccc2)C(=O)OCc2ccccc2)cc1	.	.	/	9.5	.	.
Clc1ccc(C2C3=C(Nc4ncnn42)c2ccccc2CC3)cc1 (centres undefined)	.	.	.	.	.	.
COc1ccc(C2CC(c3ccc4ccccc4c3)=NN2C(=O)COC(=O)C2CCC(=O)N2)cc1 (centres undefined)	.	.	/	.	.	/
O=C1/C(=C/c2ccsc2)N2CCC1CC2	.	.	/	/	/	/
O=C(O)C1CSC(c2ccccc2)N1C(=O)c1ccco1 (centres undefined)	.	.	74	.	.	.
COc1cccc(CN(C)C(=O)c2cc(COc3ccc4ncccc4c3)on2)c1	.	.	/	.	21	/
C/C(NC(=O)c1cccs1)=C1\C(=O)C[C@@H]2[C@H]1C2(C)C	.	.	/	.	22	.
COc1cc(C)nc(N2CCCC(C(=O)Nc3cc(Cl)ccc3OC)C2)n1 (centres undefined)	.	.	.	.	.	.
COc1cccc(NC(=O)Nc2ccncc2)c1	.	.	/	.	.	/
Cc1nc2c([nH]c3ccccc32)c(=O)n1N	.	.	100	.	.	/
CNCc1ccccc1OCC(=O)Nc1ccccc1OC	37	105	.	.	.	.
CN(c1ccc(C(=O)NCCSCc2ccccc2)cc1)S(=O)(=O)c1ccccc1	.	.	.	.	.	.
O=C(NCc1cccs1)C1CC(c2ccc(F)cc2)=NO1 (centres undefined)	.	.	/	.	.	/
Cc1cccc(-c2noc(CN(C(C)C)S(=O)(=O)c3ccc(F)cc3)n2)c1	.	.	.	8.5	.	.
CN(C1CC(C)(C)N(O)C(C)(C)C1)S(=O)(=O)CC12CCC(CC1=O)C2(C)C (centres undefined)	.	.	/	.	.	/
Cc1ccc2[nH]c3c(c2c1)SC(C)(C)CC3=O	.	.	/	.	.	/
O=C(Nc1ccccc1)C1=C(c2ccccc2)S(=O)(=O)CCS1(=O)=O	45	64	.	.	.	/
CCOC(=O)c1c(C)n(C)c2ccc(O)c(CN(C)C)c12	70	75	/	.	.	.
COc1ccc(OC)c(Cc2nnc(CCC(=O)N3CCCCC3c3nccs3)o2)c1 (centres undefined)	.	.	/	.	.	/
SMILES	NPY-Y2 PAM-ag	NPY1 pot ag	INS promoter inh	RAM inhibit	NPY-Y1 antag	NPY-Y2 antag
CCOC(=O)Cn1nnnc1C(CC)N(Cc1cccs1)Cc1cc2ccc(OC)cc2[nH]c1=O (centres undefined)	.	.	.	9.6	.	.
CCCC(=O)N(CCN(C(=O)CCC)c1ccccc1)c1ccccc1	.	.	.	.	.	.
Cc1ccccc1N1C(=O)C(Cc2ccc(F)cc2)S/C1=C(\C#N)C(N)=O (centres undefined)	.	.	/	/	/	/
CC1=CC=CC2=NC(=O)CC(C)(C(=O)O)N12 (centres undefined)	.	.	/	.	.	/
CCOC(=O)C1=C(c2ccccc2)O/C(=C(\C(=O)OC)C(F)(F)F)S1	.	.	.	11	.	.
Cc1ccc(C2C(/C=C3/SC(=S)NC3=O)=C(c3cccs3)Oc3ccccc32)cc1 (centres undefined)	.	.	.	10	.	.
CC(=O)c1c(C)nc2cc(Cl)ccc2c1N	.	.	96	.	.	.
CSc1ccc(Cl)c(C(=O)Nc2ccc(C)cn2)c1	.	.	/	.	.	/
CC(C)NCC(O)COc1cccc2[nH]ccc12 (centres undefined)	105.7	113.3	/	/	.	/
Cc1ccccc1OCC(O)CN1CCCCC1 (centres undefined)	64	89	.	.	.	/
Cc1ccc(C2(C)NC(=O)N(CC(=O)Nc3cc(S(=O)(=O)N4CCOCC4)ccc3C)C2=O)cc1 (centres undefined)	.	.	.	.	.	.
Cc1ccccc1-c1nnc(SCc2ccc(F)cc2)o1	.	.	.	.	.	.
Clc1ccc(CSc2nnc(-c3c[nH]c4ccccc34)o2)cc1	.	.	.	.	.	.
CS(=O)(=O)N(CC(=O)N1CCc2ccccc2C1)Cc1ccc(Cl)cc1	.	.	.	.	.	.
CN(C1=NC(=O)C(CC(=O)O)S1)c1ccc(O)cc1 (centres undefined)	.	.	.	.	.	/
C(=C\c1ccccc1)/CSc1nnc(-c2ccccc2)n1Cc1ccco1	.	.	.	.	21	25
Cc1ccccc1Cn1c(=N)n(CC(O)c2ccco2)c2ccccc21 (centres undefined)	.	.	/	.	25	23
O=C(O)c1ccccc1Cc1nc2cc(Cl)ccc2c(=O)[nH]1	.	.	/	8.6	.	/
Cc1cccc(C)c1NC(=O)c1sccc1SCc1cccc(C(F)(F)F)c1	.	.	.	11	.	.
CCOc1ccccc1C(=O)N[C@H](C(=O)OCc1cc([N+](=O)[O-])cc2c1OCOC2)C(C)C	.	.	.	8.8	.	.
CSc1nc2nc(-c3ccc(F)cc3)c(CCN3CCN(C)CC3)cn2n1	.	.	/	.	.	/
COc1ccccc1CNC(=O)c1ccc(-c2ccccc2Cl)o1	.	.	.	10	.	.
COc1cc(/C(C)=N/NC(=O)CN2CCN(S(=O)(=O)c3ccc(C)cc3)CC2)ccc1O	.	.	/	/	/	/
CN(C)c1ccc(NC(=O)COC(=O)c2cc(=O)c3ccccc3o2)cc1	.	.	67	.	.	.
COc1cccc(OCC(O)CN2CCOCC2)c1 (centres undefined)	45	60	/	.	.	.
Cc1ccc(-n2nc3c(c2NC(=O)c2ccc4c(c2)OCO4)CS(=O)C3)cc1 (centres undefined)	.	.	.	.	.	.
COc1ccc(NC(=O)COC(=O)C2CC3C=CC2C3)cc1 (centres undefined)	.	.	79	.	.	/
S=C(Nc1ccc(Cl)cc1)NN1CCOCC1	.	.	/	.	.	.
Cc1cccc(N(CC(=O)NCCSc2nc3ccccc3s2)S(=O)(=O)c2ccccc2)c1	.	.	.	11	.	.
